This note sets out measurements from ChEMBL document CHEMBL1629492 (Eur J Med Chem, 2010).

The species entered for assay [1] is Rattus norvegicus. The experiment in a line: Selectivity ratio of EC50 for alpha1D adrenoceptor in Wistar rat thoracic aorta to EC50 for Alpha-1B adrenoceptor in Wistar rat spleen. The assay is classed as tissue-based.
The species named for assay [2] is Rattus norvegicus. Nature of the assay: Selectivity ratio of Ki for alpha1A adrenoceptor in Wistar rat vas deferens to Ki for Alpha-1B adrenoceptor in Wistar rat spleen. The assay is classed as tissue-based.
For assay [3], the species on record is Rattus norvegicus. The experiment in a line: Selectivity ratio of EC50 for alpha1A adrenoceptor in Wistar rat vas deferens to Ki for Alpha-1B adrenoceptor in Wistar rat spleen. The assay is classed as tissue-based.
Assay [4] concerns the target T1, Alpha-1A adrenergic receptor (Homo sapiens, UniProt P35348).
T1 sequence (P35348 whole entry): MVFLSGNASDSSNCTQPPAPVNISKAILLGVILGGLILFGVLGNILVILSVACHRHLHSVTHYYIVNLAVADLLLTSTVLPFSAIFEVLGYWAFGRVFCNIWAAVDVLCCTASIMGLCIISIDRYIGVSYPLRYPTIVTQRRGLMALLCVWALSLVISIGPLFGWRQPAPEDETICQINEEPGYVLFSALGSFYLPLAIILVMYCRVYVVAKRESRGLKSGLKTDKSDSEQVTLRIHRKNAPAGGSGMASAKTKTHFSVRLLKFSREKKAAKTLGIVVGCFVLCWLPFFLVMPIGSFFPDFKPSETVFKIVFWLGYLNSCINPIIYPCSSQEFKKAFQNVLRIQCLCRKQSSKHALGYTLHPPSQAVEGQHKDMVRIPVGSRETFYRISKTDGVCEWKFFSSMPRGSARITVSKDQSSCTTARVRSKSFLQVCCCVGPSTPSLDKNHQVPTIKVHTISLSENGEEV
Nature of the assay: Displacement of [3H]prazosin from human alpha1A adrenoceptor expressed in CHO cells. It is filed as cell-based. The procedure, abridged: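 Membranes ([…], as printed) from CHO cells stably expressing the cloned human α1a subtype were incubated with 0.1–0.4 nM [³H]prazosin and competitor (1 pM up to the top concentration) in 50 mM Tris-HCl, pH 7.4, for 30 min at 25 °C. Non-specific binding was defined with phentolamine, and incubations ended by rapid filtration. IC50 was converted to Ki by Cheng–Prusoff. Reported as pKi from 2–3 triplicate experiments.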

The species named for assay [5] is Rattus norvegicus. The experiment in a line: Selectivity ratio of EC50 for alpha1A adrenoceptor in Wistar rat vas deferens to EC50 for Alpha-1D adrenoceptor in Wistar rat thoracic aorta. The assay is classed as tissue-based.
For assay [6], the species on record is Rattus norvegicus. The experiment in a line: Selectivity ratio of Ki for alpha1D adrenoceptor in Wistar rat thoracic aorta to Ki for Alpha-1B adrenoceptor in Wistar rat spleen. The assay is classed as tissue-based.
Assay [7] can be described thus: Selectivity ratio of Ki for human alpha1A adrenoceptor to Ki for human Alpha-1B adrenoceptor. The procedure, abridged:
(§1)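 Subtype selectivity is the antilog of the difference between pKi values, from [³H]prazosin displacement (0.1–0.4 nM, 30 min, 25 °C, pH 7.4) at cloned human α1a, α1b and α1d receptors in CHO membranes. Ki values came from IC50 via Cheng–Prusoff.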

Assay [8] addresses T2, Alpha-1D adrenergic receptor (Rattus norvegicus, UniProt P23944).
T2 sequence (P23944 whole entry): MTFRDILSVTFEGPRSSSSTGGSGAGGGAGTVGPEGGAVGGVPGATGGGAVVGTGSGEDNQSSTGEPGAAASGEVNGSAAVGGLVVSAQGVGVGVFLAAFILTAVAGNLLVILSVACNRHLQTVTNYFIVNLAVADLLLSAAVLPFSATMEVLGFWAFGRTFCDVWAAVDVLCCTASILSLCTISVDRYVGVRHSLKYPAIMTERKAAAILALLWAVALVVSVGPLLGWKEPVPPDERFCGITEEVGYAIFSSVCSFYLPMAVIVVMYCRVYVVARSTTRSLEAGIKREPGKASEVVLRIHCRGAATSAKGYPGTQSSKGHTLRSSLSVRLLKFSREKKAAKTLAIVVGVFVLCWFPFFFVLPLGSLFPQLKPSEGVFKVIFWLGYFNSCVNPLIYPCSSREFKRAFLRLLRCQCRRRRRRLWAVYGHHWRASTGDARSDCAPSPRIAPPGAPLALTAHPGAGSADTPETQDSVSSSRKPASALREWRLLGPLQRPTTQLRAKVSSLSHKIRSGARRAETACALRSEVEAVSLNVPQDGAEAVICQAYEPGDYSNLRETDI
Nature of the assay: Antagonist activity at Alpha-1D adrenoceptor in Wistar rat thoracic aorta assessed as noradrenaline induced contractions after 30 mins.

Assay [9] addresses T3, Alpha-1D adrenergic receptor (Homo sapiens, UniProt P25100).
T3 sequence (P25100 whole entry): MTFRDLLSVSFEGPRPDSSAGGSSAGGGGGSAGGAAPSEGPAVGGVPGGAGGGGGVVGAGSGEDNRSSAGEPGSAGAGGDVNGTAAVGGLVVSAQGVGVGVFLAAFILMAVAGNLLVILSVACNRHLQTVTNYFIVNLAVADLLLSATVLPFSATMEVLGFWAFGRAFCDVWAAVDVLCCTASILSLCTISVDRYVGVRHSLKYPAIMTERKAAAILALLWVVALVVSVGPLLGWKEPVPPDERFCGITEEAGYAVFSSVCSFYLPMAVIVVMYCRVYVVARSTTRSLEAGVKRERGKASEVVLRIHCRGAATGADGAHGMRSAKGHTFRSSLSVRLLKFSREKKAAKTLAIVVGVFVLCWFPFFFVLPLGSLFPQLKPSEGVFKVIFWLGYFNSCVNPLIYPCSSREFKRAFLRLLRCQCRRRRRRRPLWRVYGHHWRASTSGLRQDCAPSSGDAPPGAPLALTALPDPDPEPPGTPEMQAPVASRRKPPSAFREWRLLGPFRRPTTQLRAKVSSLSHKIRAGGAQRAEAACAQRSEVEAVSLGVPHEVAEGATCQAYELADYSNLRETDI
Nature of the assay: Displacement of [3H]prazosin from human Alpha-1D adrenoceptor expressed in CHO cells. It is filed as cell-based. The gist of the method:
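Membranes ([…], as printed) from CHO cells stably expressing the cloned human α1d subtype were incubated with 0.1–0.4 nM [³H]prazosin and competing drug (1 pM upward) in 50 mM Tris-HCl, pH 7.4, for 30 min at 25 °C. Phentolamine defined non-specific binding. IC50 was converted to Ki by Cheng–Prusoff. Reported as pKi from 2–3 triplicate experiments.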

The species entered for assay [10] is Rattus norvegicus. The experiment in a line: Selectivity ratio of Ki for alpha1A adrenoceptor in Wistar rat vas deferens to Ki for Alpha-1D adrenoceptor in Wistar rat thoracic aorta. The assay is classed as tissue-based.
A short description of assay [11]: Selectivity ratio of Ki for human alpha1A adrenoceptor to Ki for human Alpha-1D adrenoceptor. The gist of the method:
as §1

Assay [12] is filed under the species Rattus norvegicus. Nature of the assay: Selectivity ratio of Ki for alpha1A adrenoceptor in Wistar rat vas deferens to EC50 for Alpha-1D adrenoceptor in Wistar rat thoracic aorta. The assay is classed as tissue-based.

For `COc1ccc(C[C@@H](C)NCCOc2ccccc2OC(C)C)cc1S(N)(=O)=O`, the Selectivity ratio worked out at 3 in [1]; 7 in assay [2]; 7 in assay [3]; 2 in assay [5]; 3 in assay [6]; 2 in [10]. Besides, the Selectivity ratio in assay [12] is 2. The Ki is 0.339 nM in [4] and 0.245 nM in assay [9]. Further, the Ki ratio in assay [7] amounted to 5; in assay [11], 0.7. Besides, in assay [8], the Kb is 0.501 nM.
`COc1ccc(C[C@@H](C)NC[C@@H]2Oc3ccccc3O[C@@H]2C)cc1S(N)(=O)=O`: the Selectivity ratio in assay [1] amounted to 0.8; in [2], 1; in assay [3] it was 1; in [5], 1; in assay [6] it was 0.8; in assay [10], 1. In addition, the Selectivity ratio in assay [12] was determined as 1. For the same compound, the results for the Ki in assay [4] and in assay [9] were 11.5 nM and 15.5 nM, respectively. For the same compound, the Ki ratio in assay [7] turned out to be 3; in [11], 1. The Kb in assay [8] is 21.4 nM.
For `COc1ccc(C[C@@H](C)NC[C@H]2Oc3ccccc3O[C@H]2C)cc1S(N)(=O)=O`, the Selectivity ratio in assay [1] stood at 0.5; in [2], 1; in assay [3] it was 1; in assay [5], 2; in assay [6] it was 0.5; in [10] it was 2. Also, the Selectivity ratio in [12] amounted to 2. Also, the Ki in [4] is 19.1 nM; in assay [9], 17.4 nM. Moreover, the results for the Ki ratio in [7] and in [11] were 4 and 0.9, respectively. Besides, in [8], the antagonist equilibrium constant (Kb) was 60.3 nM.
Take `COc1ccc(C[C@@H](C)NCCOc2ccccc2OCC(F)(F)F)cc1S(N)(=O)=O`: the Selectivity ratio in assay [1] worked out at 1; in assay [2], 4; in [3] it was 4; in assay [5], 4; in assay [6] it was 1; in assay [10], 4. Also, the Selectivity ratio in [12] came to 4. For the same compound, the Ki in assay [4] is 0.603 nM; in [9] it was 0.955 nM. Also, the Ki ratio in [7] is given as 9; in assay [11] it was 2. In assay [8], the Kb was 0.955 nM.
With `COc1ccc(C[C@@H](C)NCCOc2ccccc2OCc2ccccc2)cc1S(N)(=O)=O`, the Selectivity ratio in assay [1] was 4; in [2] it was 12; in assay [3], 12; in [5], 3; in [6], 4; in assay [10], 3. The Selectivity ratio in [12] was found to be 3. Further, the Ki was 0.347 nM in assay [4] and 0.324 nM in [9]. Moreover, the Ki ratio stood at 6 in assay [7] and 0.9 in assay [11].
